Measurements taken from ChEMBL document CHEMBL1255526, “Fused tricyclic pyrrolizinones that exhibit pseudo-irreversible blockade of the NK1 receptor” (Bioorg Med Chem Lett, 2010).

Assays:
Substance-P receptor [1] = biological target: T1, Substance-P receptor (Homo sapiens, UniProt P25103); test: Displacement of [125I]substance P from human NK1 receptor expressed in CHO cells in presence of 50% human serum; format: cell-based
Procedure, shortened: (§1)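 Radioligand binding: [125I]substance P displaced from human NK1 receptor expressed in CHO cells; IC50 determined. Also run with 50% serum added (human, dog, rhesus, rat or gerbil) to measure the serum shift.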

[2] = Metabolic stability in rat microsomes assessed as compound remaining after 60 mins; format: ADME, Microsome; conditions: read-out: Stability
Procedure, shortened: (§2)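 Compound incubated 60 min with liver microsomes from human, dog, rat or rhesus; % parent remaining measured.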

[3] = Mean residence time in rat; format: ADME, organism-based; conditions: in vivo
[4] = Half life in dog; format: ADME, organism-based, Canis lupus familiaris; conditions: in vivo
[5] = Metabolic stability in rhesus monkey microsomes assessed as compound remaining after 60 mins; format: ADME, Macaca mulatta, Microsome; conditions: read-out: Stability; procedure, shortened: as §2
Substance-P receptor [6] = biological target: T1, Substance-P receptor; test: Displacement of [125I]substance P from human NK1 receptor expressed in CHO cells; format: cell-based; procedure, shortened: as §1
Substance-P receptor [7] = biological target: T1, Substance-P receptor; test: Displacement of [125I]substance P from human NK1 receptor expressed in CHO cells in presence of 50% mongolian gerbil serum; format: cell-based; procedure, shortened: as §1
Meriones unguiculatus [8] = species: Meriones unguiculatus; test: Inhibition of GR-73632-induced foot tapping in Mongolian gerbil after 24 hrs; format: functional
Procedure, shortened: (§3)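 Gerbils given antagonist at the dose and pretreatment time shown (1 mg/kg at 1 h, 3 mg/kg at 24 h); foot tapping then induced with the NK1 agonist GR73632. Read-out is % inhibition of tapping; ED50 or ID50 from dose–response.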

Substance-P receptor [9] = biological target: T1, Substance-P receptor; test: Displacement of [125I]substance P from human NK1 receptor expressed in CHO cells in presence of 50% rhesus monkey serum; format: cell-based; procedure, shortened: as §1
[10] = Ratio of drug level in brain to plasma in Mongolian gerbil; format: ADME, Meriones unguiculatus; conditions: read-out: BPR
[11] = Half life in rat; format: ADME, organism-based; conditions: in vivo
Cytochrome P450 2D6 = Cytochrome P450 2D6 (Homo sapiens, UniProt P10635); test: Inhibition of CYP2D6; format: ADME
[12] = Metabolic stability in human microsomes assessed as compound remaining after 60 mins; format: ADME, Microsome; conditions: read-out: Stability; procedure, shortened: as §2
[13] = Metabolic stability in dog microsomes assessed as compound remaining after 60 mins; format: ADME, Canis lupus familiaris, Microsome; conditions: read-out: Stability; procedure, shortened: as §2
Meriones unguiculatus [14] = species: Meriones unguiculatus; test: Inhibition of GR-73632-induced foot tapping in Mongolian gerbil after 1 hr; format: functional; conditions: read-out: ID50 (the source's name); procedure, shortened: as §3
[15] = Plasma clearance in dog; format: ADME, organism-based, Canis lupus familiaris
Cytochrome P450 2C9 = Cytochrome P450 2C9 (Homo sapiens, UniProt P11712); test: Inhibition of CYP2C9; format: ADME
[16] = Plasma clearance in rat; format: ADME, organism-based
[17] = Binding affinity to potassium channel IKr
[18] = Oral bioavailability in rat; format: ADME, organism-based; conditions: in vivo
[19] = biological target: T2, Nuclear receptor subfamily 1 group I member 2 (Homo sapiens, UniProt O75469); test: Inhibition of human PXR induction
T2 sequence (O75469 whole entry): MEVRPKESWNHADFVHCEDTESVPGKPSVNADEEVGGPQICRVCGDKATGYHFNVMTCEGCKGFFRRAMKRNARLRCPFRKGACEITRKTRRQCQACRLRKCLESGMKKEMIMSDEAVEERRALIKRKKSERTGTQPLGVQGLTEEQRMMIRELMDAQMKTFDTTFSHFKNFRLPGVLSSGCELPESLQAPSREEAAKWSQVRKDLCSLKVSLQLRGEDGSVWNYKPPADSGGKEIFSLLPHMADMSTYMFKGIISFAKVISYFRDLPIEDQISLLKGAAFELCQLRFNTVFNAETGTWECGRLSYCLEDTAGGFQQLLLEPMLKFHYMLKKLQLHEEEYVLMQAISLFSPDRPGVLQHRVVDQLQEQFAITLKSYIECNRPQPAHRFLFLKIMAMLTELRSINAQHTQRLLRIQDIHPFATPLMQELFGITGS

[20] = Binding affinity to sodium channel
Procedure, shortened: (§4)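 Ion channel binding assay; IC50 values calculated for sodium channel and for calcium channel (Dlz site).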

[21] = Volume of distribution in rat; format: ADME, organism-based; conditions: in vivo
Substance-P receptor [22] = biological target: T1, Substance-P receptor; test: Antagonist activity at human recombinant NK1 receptor expressed in CHO cells assessed as remaining substance P level at 100 nM after 30 mins by [H3]-inositol phosphate release assay; format: functional, cell-based
Procedure, shortened: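 CHO cells with recombinant human NK1 receptor, 2.5 × 10⁴ per well, plated overnight, then prelabelled overnight at 37 °C with [3H]-myo-inositol (10–25 Ci/mmol) in inositol-free medium with 0.02% BSA. LiCl 10 mM in HEPES-buffered inositol-free DMEM, 15 min. Antagonist at 100 nM or DMSO for 30 min, then substance P for 30 min. Stopped with formic acid. [3H]-inositol phosphate captured on yttrium silicate SPA beads, 2 h. Reported as % substance P response remaining.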

Cytochrome P450 3A4 = Cytochrome P450 3A4 (Homo sapiens, UniProt P08684); test: Inhibition of CYP3A4; format: ADME
Meriones unguiculatus [23] = test: Inhibition of GR-73632-induced foot tapping in Mongolian gerbil at 3 mg/kg after 24 hrs; format: functional; procedure, shortened: as §3
Substance-P receptor [24] = biological target: T1, Substance-P receptor; test: Displacement of [125I]substance P from human NK1 receptor expressed in CHO cells in presence of 50% rat serum; format: cell-based; procedure, shortened: as §1
[25] = biological target: T3, PXR (nuclear receptor subfamily 1 group I member 2) (Homo sapiens, UniProt O75469); test: Inhibition of human PXR induction at 10 uM
T3 sequence (O75469 whole entry): T2 sequence (O75469 whole entry)
Procedure, shortened: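 Human PXR induction measured at 10 µM compound, expressed as % of maximal induction.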

[26] = Binding affinity to calcium channel; procedure, shortened: as §4
Substance-P receptor [27] = biological target: T1, Substance-P receptor; test: Displacement of [125I]substance P from human NK1 receptor expressed in CHO cells in presence of 50% dog serum; format: cell-based; procedure, shortened: as §1

T1 sequence (P25103 whole entry): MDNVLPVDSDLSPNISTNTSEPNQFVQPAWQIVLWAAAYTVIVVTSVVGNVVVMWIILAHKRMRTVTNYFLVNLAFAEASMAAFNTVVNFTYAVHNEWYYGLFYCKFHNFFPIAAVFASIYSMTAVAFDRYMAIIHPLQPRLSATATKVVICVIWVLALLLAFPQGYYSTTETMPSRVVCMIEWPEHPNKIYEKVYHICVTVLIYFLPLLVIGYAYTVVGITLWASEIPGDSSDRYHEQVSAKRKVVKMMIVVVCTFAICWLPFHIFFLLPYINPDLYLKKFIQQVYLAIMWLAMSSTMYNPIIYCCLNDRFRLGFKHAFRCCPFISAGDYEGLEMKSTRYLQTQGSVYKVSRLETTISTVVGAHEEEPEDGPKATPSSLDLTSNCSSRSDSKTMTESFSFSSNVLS
Sequence of Cytochrome P450 3A4 (P08684 whole entry): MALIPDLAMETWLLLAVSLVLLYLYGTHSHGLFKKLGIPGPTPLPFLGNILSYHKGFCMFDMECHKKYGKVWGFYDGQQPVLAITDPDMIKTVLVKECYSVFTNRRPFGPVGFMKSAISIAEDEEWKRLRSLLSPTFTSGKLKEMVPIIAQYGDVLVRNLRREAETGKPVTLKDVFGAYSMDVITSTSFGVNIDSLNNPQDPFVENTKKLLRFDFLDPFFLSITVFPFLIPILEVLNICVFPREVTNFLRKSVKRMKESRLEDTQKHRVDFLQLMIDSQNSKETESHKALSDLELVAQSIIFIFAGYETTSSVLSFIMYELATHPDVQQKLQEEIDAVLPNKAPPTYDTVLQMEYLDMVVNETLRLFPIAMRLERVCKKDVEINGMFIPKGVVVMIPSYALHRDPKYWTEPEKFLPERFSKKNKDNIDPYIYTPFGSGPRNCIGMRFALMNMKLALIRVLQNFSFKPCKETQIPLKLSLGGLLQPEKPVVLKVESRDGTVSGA
Sequence of Cytochrome P450 2C9 (P11712 whole entry): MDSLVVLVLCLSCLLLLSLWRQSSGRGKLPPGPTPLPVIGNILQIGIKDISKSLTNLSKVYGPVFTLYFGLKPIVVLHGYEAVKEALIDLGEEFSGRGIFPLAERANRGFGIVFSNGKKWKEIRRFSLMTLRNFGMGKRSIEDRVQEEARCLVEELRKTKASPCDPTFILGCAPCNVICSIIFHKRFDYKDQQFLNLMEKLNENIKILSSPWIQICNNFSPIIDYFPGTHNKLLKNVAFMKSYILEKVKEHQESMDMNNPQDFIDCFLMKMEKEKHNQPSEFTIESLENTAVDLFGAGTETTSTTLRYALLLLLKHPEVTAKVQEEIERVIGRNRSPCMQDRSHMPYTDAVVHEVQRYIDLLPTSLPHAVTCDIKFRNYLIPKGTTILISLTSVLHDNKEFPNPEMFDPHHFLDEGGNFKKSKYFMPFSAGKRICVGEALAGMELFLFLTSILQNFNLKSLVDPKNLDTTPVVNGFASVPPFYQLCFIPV
Sequence of Cytochrome P450 2D6 (P10635 whole entry): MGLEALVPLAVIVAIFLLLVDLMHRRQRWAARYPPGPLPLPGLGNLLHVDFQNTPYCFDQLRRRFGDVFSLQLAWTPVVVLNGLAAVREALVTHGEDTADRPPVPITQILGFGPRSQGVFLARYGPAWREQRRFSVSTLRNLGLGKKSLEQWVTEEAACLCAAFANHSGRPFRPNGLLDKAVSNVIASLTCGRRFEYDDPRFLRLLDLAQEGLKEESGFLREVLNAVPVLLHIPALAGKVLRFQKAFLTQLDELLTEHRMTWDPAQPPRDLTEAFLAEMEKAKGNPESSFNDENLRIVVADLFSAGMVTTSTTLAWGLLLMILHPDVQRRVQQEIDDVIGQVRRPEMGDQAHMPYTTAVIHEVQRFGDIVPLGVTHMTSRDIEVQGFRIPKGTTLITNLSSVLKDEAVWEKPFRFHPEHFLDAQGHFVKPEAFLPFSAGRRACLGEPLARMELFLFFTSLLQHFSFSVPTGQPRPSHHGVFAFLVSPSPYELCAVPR

With `C[C@@H](O[C@H]1CN2C(=O)[C@H]3C[C@@](C)(O)C[C@H]3[C@H]2[C@@H]1c1ccc(F)cc1)c1cc(C(F)(F)F)cc(C(F)(F)F)c1` the IC50 (Substance-P receptor [1]) was 0.7 nM, the remaining at 1 h [2] was 96% and the MRT [3] was 4.67 h. For the same molecule, the half-life [4] was 2.42 days, the remaining at 1 h [5] was 99% and the IC50 (Substance-P receptor [6]) was 0.061 nM. The IC50 (Substance-P receptor [7]) was 1.9 nM, the ED50 (Meriones unguiculatus [8]; read-out: ED50) was 0.02 mg/kg and the ED50 (Meriones unguiculatus [8]; read-out: ID50 (the source's name)) was 0.02 mg/kg. It also gave an IC50 (Substance-P receptor [9]) of 0.4 nM, a Kp [10] of 0.5 and a half-life [11] of 876 min. For the same molecule, the IC50 (Cytochrome P450 2D6) was 17.4 µM, the remaining at 1 h [12] was 96% and the remaining at 1 h [13] was 90%. It also gave an ED50 (Meriones unguiculatus [14]) of 0.02 mg/kg, a clearance [15] of 0.5 mL/min/kg and an IC50 (Cytochrome P450 2C9) of 43.1 µM. For the same molecule, the clearance [16] was 3.24 mL/min/kg, the IC50 [17] was 2470 nM and the bioavailability [18] was 88.8%. For the same molecule, the IC50 [19] was 8.4 µM, the IC50 [20] was over 10 µM and the Vd [21] was 4.03 L/kg. The Activity (Substance-P receptor [22]) was 3%, the IC50 (Cytochrome P450 3A4) was 22.7 µM and the inhibition in vivo at 3 mg/kg (Meriones unguiculatus [23]) was 100%. For the same molecule, the IC50 (Substance-P receptor [24]) was 0.4 nM, the Emax at 10 µM [25] was 37% and the IC50 [26] was over 10 µM. The IC50 (Substance-P receptor [27]) was 1.5 nM.
